Assay results taken from ChEMBL document CHEMBL1629439, “High-throughput identification of antibacterials against methicillin-resistant Staphylococcus aureus (MRSA) and the transglycosylase” (Bioorg Med Chem, 2010).
Converted amounts (≈) assume the structure as drawn.

Legend:
[1] = test system: Stenotrophomonas maltophilia; assay: Antimicrobial activity against Stenotrophomonas maltophilia ATCC 13637 after 18 to 24 hrs by alamar blue assay; assay type: functional; conditions: Stenotrophomonas maltophilia, ATCC 13637; read-out: MIC
How it was run: (§1)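 Broth microdilution per NCCLS in Mueller-Hinton broth, 8-point twofold dilutions, 384-well format. Exponential-phase cells at 5 × 10^5 cells/ml incubated with compound 18–24 h at 37 °C, then 20% Alamar blue added and fluorescence read. MIC90 taken as the lowest concentration preventing at least 90% bacterial growth.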

Staphylococcus aureus [2] = assay: Antimicrobial activity against oxacillin- and methicillin-resistant Staphylococcus aureus isolate Sa-OXA-R2 after 18 to 24 hrs by alamar blue assay; assay type: functional
How it was run: (§2)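 Broth microdilution per NCCLS standard, Mueller-Hinton broth, 8-point twofold dilutions; exponentially growing cells at 5 10^5 cells/ml with compound, 18–24 h at 37 C; 20% Alamar blue added, fluorescence read; MIC90 taken as lowest concentration preventing at least 90% growth.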

[3] = test system: Mycolicibacterium smegmatis; assay: Antimicrobial activity against Mycobacterium smegmatis BCRC 11565 after 18 to 24 hrs by alamar blue assay; assay type: functional; conditions: Mycolicibacterium smegmatis, BCRC 11565; read-out: MIC; how it was run: as §1
Pseudomonas aeruginosa = assay: Antimicrobial activity against Pseudomonas aeruginosa ATCC 25619 after 18 to 24 hrs by alamar blue assay; assay type: functional; conditions: Pseudomonas aeruginosa, ATCC 25619; read-out: MIC; how it was run: as §1
Escherichia coli = assay: Antimicrobial activity against Escherichia coli ATCC […] after 18 to 24 hrs by alamar blue assay; assay type: functional; conditions: Escherichia coli; read-out: MIC; how it was run: as §1
Staphylococcus aureus [4] = assay: Antimicrobial activity against Staphylococcus aureus ATCC 29213 after 18 to 24 hrs by alamar blue assay
Bacillus subtilis = assay: Antimicrobial activity against Bacillus subtilis ATCC 23857 after 18 to 24 hrs by alamar blue assay; assay type: functional; how it was run: as §1
Staphylococcus aureus [5] = assay: Antimicrobial activity against methicillin-resistant Staphylococcus aureus ATCC 33592 after 18 to 24 hrs by alamar blue assay; assay type: functional; conditions: Staphylococcus aureus, ATCC 33592; read-out: MIC; how it was run: as §2
Acinetobacter baumannii = assay: Antimicrobial activity against Acinetobacter baumannii ATCC 49139 after 18 to 24 hrs by alamar blue assay; assay type: functional; conditions: Acinetobacter baumannii, ATCC 49139; read-out: MIC; how it was run: as §1
Serratia marcescens = assay: Antimicrobial activity against Serratia marcescens ATCC 14756 after 18 to 24 hrs by alamar blue assay; assay type: functional; conditions: Serratia marcescens, ATCC 14756; read-out: MIC; how it was run: as §1
Staphylococcus aureus [6] = assay: Antimicrobial activity against methicillin-resistant Staphylococcus aureus isolate NTUH4722 after 18 to 24 hrs by alamar blue assay; assay type: functional; how it was run: as §2

Row | Structure (SMILES) | MIC [1] [µg/mL] | MIC (Staphylococcus aureus [2]) [µg/mL] | MIC [3] [µg/mL] | MIC (Pseudomonas aeruginosa) [µg/mL] | MIC (Escherichia coli) [µg/mL] | MIC (Staphylococcus aureus [4]) [µg/mL] | MIC (Bacillus subtilis) [µg/mL] | MIC (Staphylococcus aureus [5]) [µg/mL] | MIC (Acinetobacter baumannii) [µg/mL] | MIC (Serratia marcescens) [µg/mL] | MIC (Staphylococcus aureus [6]) [µg/mL]
1 | O=C(Nc1nnc(-c2ccc(Cl)cc2)o1)c1cccc(C(F)(F)F)c1 | > 256 | 0.125 (≈ 0.34 µM) | 0.5 (≈ 1.36 µM) | > 256 | > 256 | 1 (≈ 2.72 µM) | 0.5 (≈ 1.36 µM) | 0.5 (≈ 1.36 µM) | > 256 | > 256 | 0.125 (≈ 0.34 µM)
2 | CCc1ccccc1NS(=O)(=O)c1ccc2c(c1)NC(C)CC(=O)S2 (stereo not given) | > 256 | > 64 | > 64 | > 256 | > 256 | 2 (≈ 5.31 µM) | < 0.03 | 8 (≈ 21.2 µM) | > 256 | > 256 | 4 (≈ 10.6 µM)
3 | O=C(Nc1nnc(-c2ccc(Cl)cc2)o1)c1cccc(Br)c1 | > 256 | 2 (≈ 5.28 µM) | 0.5 (≈ 1.32 µM) | > 256 | > 256 | 0.5 (≈ 1.32 µM) | 0.5 (≈ 1.32 µM) | 0.5 (≈ 1.32 µM) | > 256 | > 256 | 2 (≈ 5.28 µM)
4 | CCc1cc(O)nc(N2NC(C)=CC2NC(=O)c2ccccc2F)n1 (stereo not given) | > 256 | 1 (≈ 2.91 µM) | 0.25 (≈ 0.728 µM) | > 256 | > 256 | 1 (≈ 2.91 µM) | 0.25 (≈ 0.728 µM) | 4 (≈ 11.6 µM) | > 256 | > 256 | 2 (≈ 5.82 µM)
5 | O=C(Nc1nnc(-c2ccc(F)cc2)o1)c1cccc(C(F)(F)F)c1 | > 256 | 4 (≈ 11.4 µM) | 0.5 (≈ 1.42 µM) | > 256 | > 256 | 0.5 (≈ 1.42 µM) | 0.5 (≈ 1.42 µM) | 0.5 (≈ 1.42 µM) | > 256 | > 256 | 1 (≈ 2.85 µM)
6 | O=C1c2cccc3cccc(c23)C(=O)N1CCN1CCN(CCc2ccccc2)CC1 | > 256 | 0.5 (≈ 1.21 µM) | 4 (≈ 9.67 µM) | > 256 | > 256 | 1 (≈ 2.42 µM) | 4 (≈ 9.67 µM) | 1 (≈ 2.42 µM) | > 256 | > 256 | 16 (≈ 38.7 µM)
7 | Cc1c(CCC(=O)O)c(=O)oc2c(C)c3occ(-c4ccc(Br)cc4)c3cc12 | > 256 | 1 (≈ 2.27 µM) | 1 (≈ 2.27 µM) | > 256 | > 256 | 0.5 (≈ 1.13 µM) | > 64 | 1 (≈ 2.27 µM) | > 256 | > 256 | 0.5 (≈ 1.13 µM)
8 | Cc1c(CC(=O)NCCCC(=O)O)c(=O)oc2c(C)c3occ(-c4ccc(Cl)cc4)c3cc12 | > 256 | 2.5 (≈ 5.34 µM) | 1 (≈ 2.14 µM) | > 256 | > 256 | 2.5 (≈ 5.34 µM) | > 64 | 2.5 (≈ 5.34 µM) | > 256 | > 256 | 2.5 (≈ 5.34 µM)
9 | CCOc1ccc2nc(NC(=O)c3ccc([N+](=O)[O-])o3)sc2c1 | 32 (≈ 96 µM) | 16 (≈ 48 µM) | 0.5 (≈ 1.5 µM) | 128 (≈ 384 µM) | 256 (≈ 768 µM) | 2 (≈ 6 µM) | 0.06 (≈ 0.18 µM) | 4 (≈ 12 µM) | 12 (≈ 36 µM) | 32 (≈ 96 µM) | 16 (≈ 48 µM)
10 | CCc1cc(O)nc(N2NC(C)=CC2NC(=O)c2ccccc2Cl)n1 (stereo not given) | > 256 | 1.2 (≈ 3.34 µM) | 0.25 (≈ 0.695 µM) | > 256 | > 256 | 1.2 (≈ 3.34 µM) | 0.25 (≈ 0.695 µM) | 1.2 (≈ 3.34 µM) | > 256 | > 256 | 1.2 (≈ 3.34 µM)
11 | Cc1ccccc1NS(=O)(=O)c1ccc2c(c1)NC(=O)C(C)S2 (stereo not given) | > 256 | 1.2 (≈ 3.44 µM) | > 64 | > 256 | > 256 | 1.2 (≈ 3.44 µM) | < 0.03 | 1.2 (≈ 3.44 µM) | > 256 | > 256 | 1.2 (≈ 3.44 µM)
12 | Cc1ccc(-c2coc3c(C)c4oc(=O)c(CCC(=O)O)c(C)c4cc23)cc1 | > 256 | 2 (≈ 5.31 µM) | 1 (≈ 2.66 µM) | > 256 | > 256 | 1 (≈ 2.66 µM) | > 64 | 2 (≈ 5.31 µM) | > 256 | > 256 | 1 (≈ 2.66 µM)
13 | O=C(Nc1ccc(Cl)c(S(=O)(=O)Nc2cccc(Cl)c2)c1)c1ccc([N+](=O)[O-])o1 | 32 (≈ 70.1 µM) | 1.5 (≈ 3.29 µM) | 0.5 (≈ 1.1 µM) | 128 (≈ 281 µM) | 256 (≈ 561 µM) | 1.5 (≈ 3.29 µM) | 0.06 (≈ 0.132 µM) | 1.5 (≈ 3.29 µM) | 12 (≈ 26.3 µM) | 32 (≈ 70.1 µM) | 1.5 (≈ 3.29 µM)
14 | Cc1c(CC(=O)N[C@@H](C(=O)O)C(C)C)c(=O)oc2c(C)c3occ(-c4ccc(Cl)cc4)c3cc12 | > 256 | 2.5 (≈ 5.19 µM) | 1 (≈ 2.07 µM) | > 256 | > 256 | 1.25 (≈ 2.59 µM) | > 64 | 1.25 (≈ 2.59 µM) | > 256 | > 256 | 2.5 (≈ 5.19 µM)
15 | NC(=O)c1ccsc1NC(=O)c1ccc([N+](=O)[O-])o1 | 32 (≈ 114 µM) | 0.25 (≈ 0.889 µM) | 0.5 (≈ 1.78 µM) | 128 (≈ 455 µM) | 256 (≈ 910 µM) | 2 (≈ 7.11 µM) | 0.06 (≈ 0.213 µM) | 0.25 (≈ 0.889 µM) | 12 (≈ 42.7 µM) | 32 (≈ 114 µM) | 0.25 (≈ 0.889 µM)
16 | O=C1c2cc([N+](=O)[O-])cc3cc([N+](=O)[O-])cc(c23)C(=O)N1Nc1ccc(Cl)cc1 | > 256 | 2.5 (≈ 6.06 µM) | 4 (≈ 9.69 µM) | > 256 | > 256 | 2.5 (≈ 6.06 µM) | 4 (≈ 9.69 µM) | 2.5 (≈ 6.06 µM) | > 256 | > 256 | 2.5 (≈ 6.06 µM)
17 | Cn1c(/C=C/c2ccc([N+](=O)[O-])o2)nc2ccccc2c1=O | > 256 | 0.5 (≈ 1.68 µM) | 1 (≈ 3.36 µM) | 2 (≈ 6.73 µM) | 16 (≈ 53.8 µM) | 1 (≈ 3.36 µM) | < 0.03 | 2 (≈ 6.73 µM) | > 256 | > 256 | 1 (≈ 3.36 µM)
18 | CCCc1ccc(C)c(Oc2ccc(Cl)cc2NC(=O)c2cc(Cl)cc(Br)c2O)c1 | 16 (≈ 31.4 µM) | 0.06 (≈ 0.118 µM) | 0.5 (≈ 0.982 µM) | 16 (≈ 31.4 µM) | 8 (≈ 15.7 µM) | 0.25 (≈ 0.491 µM) | < 0.03 | 0.125 (≈ 0.245 µM) | 16 (≈ 31.4 µM) | 16 (≈ 31.4 µM) | 0.06 (≈ 0.118 µM)
19 | CCOc1ccccc1N(C)S(=O)(=O)c1ccc2c(c1)NC(=O)C(C)S2 (stereo not given) | > 256 | > 64 | > 64 | > 256 | > 256 | 4 (≈ 10.2 µM) | < 0.03 | 8 (≈ 20.4 µM) | > 256 | > 256 | 8 (≈ 20.4 µM)
20 | Cc1c(CC(=O)NCC(=O)O)c(=O)oc2c(C)c3occ(-c4ccc(Cl)cc4)c3cc12 | > 256 | 1.25 (≈ 2.84 µM) | 1 (≈ 2.27 µM) | > 256 | > 256 | 1.25 (≈ 2.84 µM) | > 64 | 1.25 (≈ 2.84 µM) | > 256 | > 256 | 1.25 (≈ 2.84 µM)
21 | CCC(NC(=O)Cc1c(C)c2cc3c(-c4ccc(Cl)cc4)coc3c(C)c2oc1=O)C(=O)O (stereo not given) | > 256 | 2.5 (≈ 5.34 µM) | 1 (≈ 2.14 µM) | > 256 | > 256 | 2.5 (≈ 5.34 µM) | > 64 | 5 (≈ 10.7 µM) | > 256 | > 256 | 2.5 (≈ 5.34 µM)
22 | O=C(Nc1cc(Cl)c(Cl)c(Cl)c1)c1cc(Cl)cc(Cl)c1O | 16 (≈ 41.5 µM) | 0.125 (≈ 0.324 µM) | 0.5 (≈ 1.3 µM) | 16 (≈ 41.5 µM) | 8 (≈ 20.8 µM) | 0.125 (≈ 0.324 µM) | < 0.03 | 0.5 (≈ 1.3 µM) | 16 (≈ 41.5 µM) | 16 (≈ 41.5 µM) | 1 (≈ 2.59 µM)
23 | Cc1ccc(NS(=O)(=O)c2ccc3c(c2)NC(=O)C(C)S3)c(C)c1 (stereo not given) | > 256 | > 64 | > 64 | > 256 | > 256 | 2 (≈ 5.52 µM) | < 0.03 | 32 (≈ 88.3 µM) | > 256 | > 256 | 4 (≈ 11 µM)
24 | CCC1Sc2ccc(S(=O)(=O)Nc3cc(Cl)ccc3C)cc2NC1=O (stereo not given) | > 256 | 16 (≈ 40.3 µM) | > 64 | > 256 | > 256 | 4 (≈ 10.1 µM) | < 0.03 | > 64 | > 256 | > 256 | 16 (≈ 40.3 µM)
25 | CCN1C(=O)/C(=C/c2ccc([N+](=O)[O-])o2)SC1=S | > 256 | 0.25 (≈ 0.879 µM) | 1 (≈ 3.52 µM) | 2 (≈ 7.03 µM) | 16 (≈ 56.3 µM) | 0.5 (≈ 1.76 µM) | < 0.03 | 0.5 (≈ 1.76 µM) | > 256 | > 256 | 0.125 (≈ 0.44 µM)
